Results: ChEMBL document CHEMBL1151940, “Chemical and biological investigation of cyclopropyl containing diaryl-pyrazole-3-carboxamides as novel and potent cannabinoid type 1 receptor antagonists” (J Med Chem, 2009)
Values belong to the compound of their own block, whether it stands above or below them.

Experiments:
Cannabinoid receptor 1 = Cannabinoid receptor 1 (Rattus norvegicus, UniProt P20272); assay: Displacement of [3H]SR141716A from CB1 receptor in rat cerebellum by scintillation spectrometry; assay type: tissue-based
Mus musculus [1] = assay: Inhibition of WIN-55212-2-induced hypothermia in po dosed CD1 mouse assessed as rectal temperature administered 15 mins prior to WIN-55212 challenge measured after 45 mins post-induction; assay type: functional
How it was run: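 Mice were pretreated, then 15 min later given WIN 55,212-2 (3 mg/kg ip) or vehicle; rectal temperature was read 45 min after that. n=8/group. Analysis was one-way ANOVA with Tukey post hoc test. ED50 values were derived for attenuation of hypothermia.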

Mus musculus [2] = assay: Appetite suppressant activity in fasted CD1 mouse assessed as decrease in palatable chow intake at 10 mg/kg, po administered 1 hr before food consumption measured after 1 hr relative to control; assay type: functional; set-up: scale not given: the % may be the effect or the level left
How it was run: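 CD1 mice (>25 g) were housed singly for ≥3 days, then fasted 16 h. Compound or vehicle (5% Tween 80) was given orally in the home cage. After 1 h, pre-weighed palatable chow was offered and reweighed 1 h later. Intake was expressed as % difference from control mean (n=8-10/group).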

Mus musculus [3] = assay: Antiobesity activity in po dosed TBU8 high fat diet-induced obese C57/BL6 mouse assessed as decrease in body weight administered once daily for 14 days; assay type: functional, organism-based; conditions: C57Bl/6
How it was run: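 TBU8 high-fat diet fed mice brought to about 60% excess body weight over lean controls (usually 6-8 weeks), isolated and grouped (n=8) balanced by body weight; 3-day habituation with daily tap water, then oral dosing once daily for 14 days against vehicle-treated fat controls; body weight taken at day 14; differences versus fat and lean controls tested.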

Mus musculus [4] = assay: Antiobesity activity in TBU8 high fat diet-induced obese C57/BL6 mouse assessed as decrease in body weight at 3 mg/kg, po administered once daily for 14 days relative to fat control; assay type: functional, C57Bl/6; set-up: scale not given: the % may be the effect or the level left
Mus musculus [5] = assay: Antiobesity activity in TBU8 high fat diet-induced obese C57/BL6 mouse assessed as decrease in body weight at 10 mg/kg, po administered once daily for 14 days relative to fat control; assay type: functional, C57Bl/6; set-up: scale not given: the % may be the effect or the level left
Mus musculus [6] = assay: Antiobesity activity in TBU8 high fat diet-induced obese C57/BL6 mouse assessed as decrease in body weight at 30 mg/kg, po administered once daily for 14 days relative to fat control; assay type: functional, C57Bl/6; set-up: scale not given: the % may be the effect or the level left
Mus musculus [7] = assay: Antiobesity activity in TBU8 high fat diet-induced obese C57/BL6 mouse assessed as decrease in obese-induced elevated serum cholesterol level at 30 mg/kg, po administered once daily for 14 days relative to fat control; assay type: functional, C57Bl/6; set-up: scale not given: the % may be the effect or the level left
Mus musculus [8] = assay: Antiobesity activity in TBU8 high fat diet-induced obese C57/BL6 mouse assessed as body weight at 10 mg/kg, po administered once daily for 14 days (Rvb=41.90 g); assay type: functional, C57Bl/6
Mus musculus [9] = assay: Antiobesity activity in TBU8 high fat diet-induced obese C57/BL6 mouse assessed as serum glucose level at 10 mg/kg, po administered once daily for 14 days (reference value: 9.52+/-0.38 […]); assay type: functional, C57Bl/6
Mus musculus [10] = assay: Antiobesity activity in TBU8 high fat diet-induced obese C57/BL6 mouse assessed as serum cholesterol level at 10 mg/kg, po administered once daily for 14 days (reference value: 5.35+/-0.12 […]); assay type: functional, C57Bl/6
Mus musculus [11] = assay: Antiobesity activity in TBU8 high fat diet-induced obese C57/BL6 mouse assessed as serum triglyceride level at 10 mg/kg, po administered once daily for 14 days (reference value: 1.42+/-0.04 […]); assay type: functional, C57Bl/6
Mus musculus [12] = assay: Antiobesity activity in TBU8 high fat diet-induced obese C57/BL6 mouse assessed as serum HDL-cholesterol level at 10 mg/kg, po administered once daily for 14 days (Rvb=4.42+/-0.08 […]); assay type: functional, C57Bl/6
Mus musculus [13] = assay: Antiobesity activity in TBU8 high fat diet-induced obese C57/BL6 mouse assessed as serum LDL-cholesterol level at 10 mg/kg, po administered once daily for 14 days (Rvb=0.84+/-0.03 […]); assay type: functional, C57Bl/6
Mus musculus [14] = assay: Antiobesity activity in TBU8 high fat diet-induced obese C57/BL6 mouse assessed as body weight at 3 mg/kg, po administered once daily for 14 days (Rvb=41.90 g); assay type: functional, C57Bl/6
Mus musculus [15] = assay: Antiobesity activity in TBU8 high fat diet-induced obese C57/BL6 mouse assessed as serum glucose level at 3 mg/kg, po administered once daily for 14 days (reference value: 9.52+/-0.38 […]); assay type: functional, C57Bl/6
Mus musculus [16] = assay: Antiobesity activity in TBU8 high fat diet-induced obese C57/BL6 mouse assessed as serum cholesterol level at 3 mg/kg, po administered once daily for 14 days (reference value: 5.35+/-0.12 […]); assay type: functional, C57Bl/6
Mus musculus [17] = assay: Antiobesity activity in TBU8 high fat diet-induced obese C57/BL6 mouse assessed as serum triglyceride level at 3 mg/kg, po administered once daily for 14 days (reference value: 1.42+/-0.04 […]); assay type: functional, C57Bl/6
Mus musculus [18] = assay: Antiobesity activity in TBU8 high fat diet-induced obese C57/BL6 mouse assessed as serum HDL-cholesterol level at 3 mg/kg, po administered once daily for 14 days (Rvb=4.42+/-0.08 […]); assay type: functional, C57Bl/6
Mus musculus [19] = assay: Antiobesity activity in TBU8 high fat diet-induced obese C57/BL6 mouse assessed as serum LDL-cholesterol level at 3 mg/kg, po administered once daily for 14 days (Rvb=0.84+/-0.03 […]); assay type: functional, C57Bl/6
Mus musculus [20] = assay: Antiobesity activity in TBU8 high fat diet-induced obese C57/BL6 mouse assessed as body weight at 30 mg/kg, po administered once daily for 14 days (Rvb=41.90 g); assay type: functional, C57Bl/6
Mus musculus [21] = assay: Antiobesity activity in TBU8 high fat diet-induced obese C57/BL6 mouse assessed as serum glucose level at 30 mg/kg, po administered once daily for 14 days (reference value: 9.52+/-0.38 […]); assay type: functional, C57Bl/6
Mus musculus [22] = assay: Antiobesity activity in TBU8 high fat diet-induced obese C57/BL6 mouse assessed as serum cholesterol level at 30 mg/kg, po administered once daily for 14 days (reference value: 5.35+/-0.12 […]); assay type: functional, C57Bl/6
Mus musculus [23] = assay: Antiobesity activity in TBU8 high fat diet-induced obese C57/BL6 mouse assessed as serum triglyceride level at 30 mg/kg, po administered once daily for 14 days (reference value: 1.42+/-0.04 […]); assay type: functional, C57Bl/6
Mus musculus [24] = assay: Antiobesity activity in TBU8 high fat diet-induced obese C57/BL6 mouse assessed as serum HDL-cholesterol level at 30 mg/kg, po administered once daily for 14 days (Rvb=4.42+/-0.08 […]); assay type: functional, C57Bl/6
Mus musculus [25] = assay: Antiobesity activity in TBU8 high fat diet-induced obese C57/BL6 mouse assessed as serum LDL-cholesterol level at 30 mg/kg, po administered once daily for 14 days (Rvb=0.84+/-0.03 […]); assay type: functional, C57Bl/6

Chain of Cannabinoid receptor 1 (P20272 whole entry): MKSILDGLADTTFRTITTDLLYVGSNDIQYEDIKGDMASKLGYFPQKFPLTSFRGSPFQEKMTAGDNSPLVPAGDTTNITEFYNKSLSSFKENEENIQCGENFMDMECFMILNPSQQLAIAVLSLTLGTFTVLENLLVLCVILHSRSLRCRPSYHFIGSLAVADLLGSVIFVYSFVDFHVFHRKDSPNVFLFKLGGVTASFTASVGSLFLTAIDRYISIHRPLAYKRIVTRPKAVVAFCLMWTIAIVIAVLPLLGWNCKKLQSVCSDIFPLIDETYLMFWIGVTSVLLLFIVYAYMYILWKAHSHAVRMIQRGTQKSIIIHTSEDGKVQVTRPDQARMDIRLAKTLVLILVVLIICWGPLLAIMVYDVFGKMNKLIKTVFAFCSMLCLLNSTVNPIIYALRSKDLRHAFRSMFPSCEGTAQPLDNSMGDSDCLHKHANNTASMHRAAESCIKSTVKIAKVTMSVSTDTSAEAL

SMILES: CCc1c(C(=O)NN2CCCC2)nn(-c2ccc(Cl)cc2Cl)c1-c1ccc(C2CC2)cc1
- Ki (Cannabinoid receptor 1): 4 nM
- ED50 (Mus musculus [1]): 0.84 mg/kg
- Activity (Mus musculus [2]): 49%
- Activity (Mus musculus [3]): Dose-dependent effect
- Activity (Mus musculus [4]): 8%
- Activity (Mus musculus [5]): 15%
- Activity (Mus musculus [6]): 21%
- Activity (Mus musculus [7]): 36%
- Activity (Mus musculus [8]): 35.6 g
- Activity (Mus musculus [9]): 8.79 mM
- Activity (Mus musculus [10]): 4.56 mM
- Activity (Mus musculus [11]): 1.3 mM
- Activity (Mus musculus [12]): 3.9 mM
- Activity (Mus musculus [13]): 0.68 mM

SMILES: Cc1c(C(=O)NN2CCCCC2)nn(-c2ccc(Cl)cc2Cl)c1-c1ccc(C2CCCCC2)cc1
- Ki (Cannabinoid receptor 1): 13 nM
- ED50 (Mus musculus [1]): > 3 mg/kg

SMILES: Cc1c(C(=O)NN2CCCCC2)nn(-c2ccc(Cl)cc2Cl)c1-c1ccc(C2CCC2)cc1.Cl
- Ki (Cannabinoid receptor 1): 7 nM
- ED50 (Mus musculus [1]): 4 mg/kg

SMILES: C[C@H](NC(=O)C(C)(C)Oc1ccc(C(F)(F)F)cn1)[C@@H](Cc1ccc(Cl)cc1)c1cccc(C#N)c1 [TARANABANT]
- Activity (Mus musculus [14]): 33.7 g
- Activity (Mus musculus [15]): 9.11 mM
- Activity (Mus musculus [16]): 5.01 mM
- Activity (Mus musculus [17]): 1.44 mM
- Activity (Mus musculus [18]): 4.16 mM
- Activity (Mus musculus [19]): 0.82 mM

SMILES: Cc1c(C(=O)NN2CCCCC2)nn(-c2ccc(Br)cc2Cl)c1-c1ccc(C2CC2)cc1
- Ki (Cannabinoid receptor 1): 3 nM
- ED50 (Mus musculus [1]): 0.22 mg/kg
- Activity (Mus musculus [2]): 54%
- Activity (Mus musculus [3]): Dose-dependent effect
- Activity (Mus musculus [4]): 9%
- Activity (Mus musculus [5]): 19%
- Activity (Mus musculus [6]): 26%
- Activity (Mus musculus [7]): 16%

SMILES: Cc1c(C(=O)NN2CCCCC2)nn(-c2ccc(Cl)cc2Cl)c1-c1ccc(Cl)cc1 [RIMONABANT]
- ED50 (Mus musculus [1]): 0.41 mg/kg
- Activity (Mus musculus [2]): 50%
- Activity (Mus musculus [3]): Dose-dependent effect
- Activity (Mus musculus [4]): 9%
- Activity (Mus musculus [5]): 15%
- Activity (Mus musculus [6]): 24%
- Activity (Mus musculus [7]): 0%
- Activity (Mus musculus [8]): 35.6 g
- Activity (Mus musculus [9]): 8.84 mM
- Activity (Mus musculus [10]): 5.35 mM
- Activity (Mus musculus [11]): 1.18 mM
- Activity (Mus musculus [12]): 4.4 mM
- Activity (Mus musculus [13]): 0.82 mM

SMILES: CCc1c(C(=O)NN2CCCCC2)nn(-c2ccc(Cl)cc2Cl)c1-c1ccc(C2CC2)cc1
- Ki (Cannabinoid receptor 1): 4 nM
- ED50 (Mus musculus [1]): 0.84 mg/kg
- Activity (Mus musculus [2]): 47%
- Activity (Mus musculus [3]): Dose-dependent effect
- Activity (Mus musculus [4]): 8%
- Activity (Mus musculus [5]): 15%
- Activity (Mus musculus [6]): 22%
- Activity (Mus musculus [7]): 19%

SMILES: Cc1c(C(=O)NN2CCCCC2)nn(-c2ccc(Cl)cc2Cl)c1-c1ccc(C2CCCC2)cc1
- Ki (Cannabinoid receptor 1): 15 nM
- ED50 (Mus musculus [1]): ≥ 3 mg/kg

SMILES: CCNC1(C(N)=O)CCN(c2ncnc3c2nc(-c2ccccc2Cl)n3-c2ccc(Cl)cc2)CC1 [OTENABANT]
- Activity (Mus musculus [20]): 36.6 g
- Activity (Mus musculus [21]): 9.45 mM
- Activity (Mus musculus [22]): 5.34 mM
- Activity (Mus musculus [23]): 1.32 mM
- Activity (Mus musculus [24]): 4.4 mM
- Activity (Mus musculus [25]): 0.85 mM

Further lines, results first:

- Ki (Cannabinoid receptor 1): 79 nM
SMILES: Cc1c(C(=O)NN2CCCCC2)nn(-c2ccc(Cl)cc2)c1-c1ccc(C2CC2)cc1

- Ki (Cannabinoid receptor 1): 121 nM
SMILES: Cc1c(C(=O)NN2CCCC2)nn(-c2ccccc2)c1-c1ccc(C2CC2)cc1

- Ki (Cannabinoid receptor 1): 11 nM
SMILES: Cc1c(C(=O)NN2CCCCC2)nn(-c2ccccc2F)c1-c1ccc(C2CC2)cc1

- Ki (Cannabinoid receptor 1): 4 nM
SMILES: Cc1c(C(=O)NN2CCCCC2)nn(-c2ccccc2Cl)c1-c1ccc(C2CC2)cc1

- Ki (Cannabinoid receptor 1): 8 nM
SMILES: Cc1c(C(=O)NN2CCCCC2)nn(-c2ccc(F)cc2Cl)c1-c1ccc(C2CC2)cc1

- Ki (Cannabinoid receptor 1): 190 nM
SMILES: Cc1c(C(=O)NN2CCCCC2)nn(-c2ccc(F)cc2)c1-c1ccc(C2CC2)cc1

- Ki (Cannabinoid receptor 1): 34 nM
SMILES: Cc1c(C(=O)NN2CCCCC2)nn(-c2ccc(F)cc2F)c1-c1ccc(C2CC2)cc1

- Ki (Cannabinoid receptor 1): 3 nM
SMILES: Cc1c(C(=O)NN2CCCCC2)nn(-c2ccc(Cl)cc2Cl)c1-c1ccc(C2CC2)cc1

- Ki (Cannabinoid receptor 1): 14 nM
SMILES: Cc1c(C(=O)NN2CCCCC2)nn(-c2ccc(Cl)cc2F)c1-c1ccc(C2CC2)cc1

- Ki (Cannabinoid receptor 1): 16 nM
SMILES: O=C(NN1CCCCC1)c1cc(-c2ccc(C3CC3)cc2)n(-c2ccc(Cl)cc2Cl)n1

- Ki (Cannabinoid receptor 1): 66 nM
SMILES: Cc1c(C(=O)NN2CCCCC2)nn(-c2ccccc2)c1-c1ccc(C2CC2)cc1

- Ki (Cannabinoid receptor 1): 3 nM
SMILES: COc1c(C(=O)NN2CCCCC2)nn(-c2ccc(Cl)cc2Cl)c1-c1ccc(C2CC2)cc1
